# Only some compounds are listed: those with a hit (about 1.1% of all), similar ones and a draw of the others.
# Diaphorase inh: diaphorase inhibition or chemical oxidation counter-screen | diaphorase resazurin-to-resorufin fluorescence, NADH, 16 min; bacterial (C. kluyveri) enzyme, not human | inhibition, % at 20 µM | 190,000 compounds, 0.69% hits;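 active means primary screen inhibition at 20 µM above a set limit, cut at about 50% in these data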;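 further: plate controls were DMSO with full reaction for no effect and wells lacking NADH for full effect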
#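 material = Clostridium kluyveri diaphorase enzyme | amount = 0.14 U/mL diaphorase, enzyme working solution | schedule = incubation 16 min, room temperature | detection = fluorescence of resorufin formed from resazurin, Ex 544/Em 590 nm | benchmarks = positive control minus NADH, DMSO neutral control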
# PMI act hi M6P: increases human PMI activity with near-saturating mannose 6-phosphate | 190,000 compounds, 0.34% hits | coupled PMI enzyme assay, resazurin fluorescence, 20 min; hits give high values; 1 = untreated enzyme, 0 = substrate-free blank | AID 1216 | activation factor at 20 µM | P34949;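 active means activation factor of 2 or more at 20 µM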
# Target sequence (P34949 whole entry, looked up): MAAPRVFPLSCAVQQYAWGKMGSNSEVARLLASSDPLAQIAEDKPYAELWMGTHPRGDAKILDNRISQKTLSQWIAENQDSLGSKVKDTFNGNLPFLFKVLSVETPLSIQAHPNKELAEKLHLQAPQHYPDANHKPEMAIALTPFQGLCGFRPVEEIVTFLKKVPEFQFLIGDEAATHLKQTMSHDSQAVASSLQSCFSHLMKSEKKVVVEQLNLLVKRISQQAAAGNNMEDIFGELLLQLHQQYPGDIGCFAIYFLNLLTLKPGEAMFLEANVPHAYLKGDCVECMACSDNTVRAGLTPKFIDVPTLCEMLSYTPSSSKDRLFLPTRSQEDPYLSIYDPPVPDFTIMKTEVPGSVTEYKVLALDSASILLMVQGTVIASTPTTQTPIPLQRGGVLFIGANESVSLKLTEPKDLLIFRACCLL
#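 assay system = human phosphomannose isomerase with PGI, G6PDH, diaphorase coupling enzymes | quantity = 15 ng/mL PMI | incubation = enzyme reaction with compound 20 min at room temperature | medium = HEPES pH 7.4 buffer with MgCl2 and Tween-20 | compound dosing = one concentration, 20 µM, in 1% DMSO | measured by = Diaphorase-driven resazurin-to-resorufin fluorescence, excitation 544, emission 590 nm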
# PMI act: activators of human phosphomannose isomerase; P34949; purified human PMI, coupled resazurin fluorescence, 20 min; hits give high values; 1 = vehicle control, 0 substrate-free wells; activation factor at 20 µM; 190,000 compounds, 0.005% hits;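 active means activation factor of 2 or more at 20 µM, relative to plate controls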
# G6PDH CS: counter-screen for G6PDH assay hits: L. mesenteroides G6PDH inhibition; 200,000 compounds, 0.12% hits; inhibition, % at 5 µM; AID 1020; Purified L. mesenteroides G6PDH, diaphorase/resazurin coupled fluorescence, 45 min; in the data active means inhibition above about 50%
# Diaphorase act: counter-screen for diaphorase-based assays: diaphorase activators and chemical reducers; Diaphorase/resazurin coupled assay, resorufin fluorescence, 16 min; hits give high values; 1 = vehicle wells, 0 = NADH-free wells; 190,000 compounds, 0.005% hits; activation factor at 20 µM;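 active means diaphorase activity raised at least twofold by the compound at 20 µM; inactive means activation factor below 2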
#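 test system = bacterial diaphorase enzyme (C. kluyveri) | quantity = enzyme 0.07 U/mL final | reagent = NADH substrate 0.114 mM plus resazurin dye 0.1 mM, final | incubation = 16 min enzyme reaction, ambient temperature | buffer or medium = HEPES pH 7.4 buffer with MgCl2 and Tween 20 | signal = fluorescence of resorufin, 544 nm excitation, 590 nm emission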
# * hit, by the source's call.
SMILES,Diaphorase inh,PMI act hi M6P,PMI act,G6PDH CS,Diaphorase act
CCOc1ccc(CC(=O)C2C(=O)CCCC2=O)cc1OCC,4,2.1*,1.4,12,1
O=C(NNc1cccc(Cl)n1)c1cccnc1Cl,-3,1,1.1,-4,1
CCc1cc(SC#N)cc(CC)c1NC(=O)CCl,-1,1.2,1.3,-3,1
COC(=O)c1ccc(NC(=S)NC2CC3CCC2C3)cc1 (stereo unspecified),10,1.1,0.9,2,0.9
Cc1cc(O)c(/C=N/Nc2ccccc2Cl)c(=O)o1,25,2.2*,1.4,1,0.8
COc1ccc(-c2ccc(C(=O)O)o2)c([N+](=O)[O-])c1,69*,0.3,0.3,17,0.3
CCc1ccc2c(c1)c(N=NC1=NC(=O)CS1)c(O)n2C,84*,1.1,1,-4,0.2
Cc1ccc2cc(CCNC(=O)c3ccc(C)c([N+](=O)[O-])c3)c(=O)[nH]c2c1,59*,1.2,0.9,-2,0.4
CCOC(=O)C(C)On1c(-c2ccccc2)nc2ccc([N+](=O)[O-])cc21 (stereo unspecified),20,2*,1.6,15,0.8
O/N=C\c1ccccc1Oc1ccc(F)cc1,14,1,1,6,0.9
Cc1ccc(NC(=O)N2CCC(=O)N2)cc1,5,2*,1.3,-2,0.9
COc1ccc(C(CNC(=O)c2ccccc2SC)N(C)C)cc1 (stereo unspecified),4,1.1,1,1,1
Cc1cc(C)n(CCO)c(=O)n1,2,1.2,1.1,5,1
COc1ccc(N(CCN2C(=O)c3ccccc3C2=O)C(=O)c2cccc([N+](=O)[O-])c2)cc1,6,1,0.9,24,0.9
NC(=O)C(=O)N/N=C/c1cccc(C(F)(F)F)c1,-1,1.1,1.1,1,1
CC(=O)NC(Cc1cccc(F)c1)C(=O)NC1CCN(C(=O)c2ccc(C)cc2)CC1 (stereo unspecified),8,0.9,1,11,0.9
O=C(NC(=S)Nc1cccc(C(F)(F)F)c1)c1csnn1,3,1.1,1,9,1
Cc1ccc(S(=O)(=O)N(CC(=O)N/N=C/c2ccccc2C(=O)O)c2cc(Cl)cc(Cl)c2)cc1,20,0.9,1,6,0.8
Cc1ccc(NN=C2c3ccccc3-c3ccccc32)cc1,24,2.2*,1.3,-17,0.8
COc1cc(-c2nnc(SCc3cc(=O)oc4cc(O)c(O)cc34)o2)cc(OC)c1OC,67*,0.5,0.4,0,0.3
COC(=O)C(NNc1ccccc1)(NC(=O)c1ccccc1F)C(F)(F)F (stereo unspecified),8,2.3*,1.5,2,0.9
CC(=O)N(Cc1ccc(F)cc1)C1=C(NCc2ccccc2)C(=O)c2ccccc2C1=O,34,1.3,1.1,51*,0.7
O=C1CCCC2=C1C(c1cccs1)Nc1ccc3ncccc3c12 (stereo unspecified),3,0.8,0.9,3,1
CCOc1cc(/C=C2\N=C(SCC)SC2=O)cc([N+](=O)[O-])c1OC(C)=O,90*,0.5,0.6,8,0.1
COc1ccc(OC)c2[nH]c(=O)c(CCNC(=O)c3ccc(S(=O)(=O)N4CCCC4)cc3)cc12,51*,0.8,0.8,5,0.5
SMILES,Diaphorase inh,PMI act hi M6P,PMI act,G6PDH CS,Diaphorase act
Cc1ccc(NC(=O)c2ccc(Nc3c([N+](=O)[O-])cc([N+](=O)[O-])cc3[N+](=O)[O-])cc2)cc1,10,1,1.2,-2,0.9
Cc1ccc2[nH]c(=O)c(C(c3nnnn3C3CCCC3)N3CCCc4ccccc43)cc2c1 (stereo unspecified),62*,0.4,0.4,0,0.4
Cc1ccc2nc(NC(=O)C3CCCN3C(=O)OC(C)(C)C)sc2c1 (stereo unspecified),13,1,1,-2,0.9
CC(C)N(CC#CCC1(O)c2ccccc2-c2ccccc21)CCO,60*,0.7,0.6,17,0.4
CNC[C@H](O)c1ccc(O)c(O)c1,59*,0.4,0.4,64*,0.4
CC(C)NCC(O)c1ccc(NS(C)(=O)=O)cc1 (stereo unspecified),0,1.1,1,7,1
COc1cc(CN2CCN(C(=O)CC(C)C)CC2)cc(OC)c1O,39,0.4,1.1,53*,0.6
CCc1ccc2[nH]c(=O)c(C(c3nnnn3CC3CCCO3)N3CCCc4ccccc43)cc2c1 (stereo unspecified),68*,0.9,0.5,19,0.3
COc1ccccc1CNN,17,2.2*,1.6,2,0.8
COc1cc2c(C#N)c(N3CCCCC3)nc(N)c2c(N)n1,64*,0.3,0.3,51*,0.4
CC(C)COP(=O)(CNC(=O)CN1C(=O)c2ccccc2S1(=O)=O)OCC(C)C,-1,1,1.1,-3,1
Cc1cc(O)c(C=Nc2ccc(Cl)cn2)c(=O)o1,10,1.6,1.3,3,0.9
COc1ccc(CCNC(=O)CSc2nc3[nH]ncc3c(=O)n2-c2ccccc2OC)cc1OC,-1,1,1,4,1
CC(C)Oc1ccccc1/C=N/Nc1ccccc1[N+](=O)[O-],19,0.9,0.8,7,0.8
COc1ccc(C(=O)N[C@H](C(=O)OCc2cc(=O)oc3cc(C)ccc23)C(C)C)cc1,1,1,1,-12,1
CN(C1CCCCC1)S(=O)(=O)c1cccc(C#N)c1,-10,1.1,1.1,-1,1.1
S=c1nc[nH]c2c1sc1nc(N3CCOCC3)c3c(c12)CCCC3,30,2*,1.6,14,0.7
NC(=S)N/N=C\c1c2ccccc2cc2ccccc12,20,2.3*,1.6,-17,0.8
Nc1scc2c(C(=O)N/N=C/c3ccc(Cl)cc3)nn(-c3ccccc3)c(=O)c12,75*,0.4,0.3,20,0.2
Cc1ccc(NC(=O)CN2C(=O)S/C(=C/c3ccc(O)c([N+](=O)[O-])c3)C2=O)cc1C,92*,1,1,13,0.1
CCC(C)(C)n1nnnc1C(c1cc2cc(OC)ccc2[nH]c1=O)N1CCc2ccccc21 (stereo unspecified),46,1.5,1.1,-1,0.5
Oc1cc2c(cc1O)C1c3ccc(O)c(O)c3OCC1(O)C2 (stereo unspecified),78*,0.6,0.4,32,0.2
Cc1ccc(OCC(=O)NN=C2c3ccccc3-c3ccccc32)cc1,-7,1.1,1.1,3,1.1
CC[n+]1c(C)sc2cc(C)ccc21,54*,0.9,0.2,8,0.5
O=C(N/N=C/c1cc(Br)cc(Br)c1O)c1ccncc1,52*,1.2,1,-10,0.5
O=S(=O)(/N=C/c1c(O)ccc2ccccc12)c1cccs1,32,0.7,0.6,57*,0.7
CCOc1ccc(N2C(=O)CN(O)C=C3N=c4ccccc4=C32)cc1,5,0.8,1,14,0.9
Cc1nc2c(C(=O)NCCc3ccccc3Cl)c[nH]n2c(=O)c1Cl,65*,1.1,1,0,0.4
CC(C)CN1CCN(Cc2cccc3cccnc23)CC1CCO (stereo unspecified),10,1,0.9,-4,0.9
